Yeast life ext: compounds extending yeast replicative lifespan, primary screen, S. cerevisiae, OD615 | S. cerevisiae growth with nicotinamide; deaD strain in restrictive glucose medium | inhibition of the nicotinamide effect, % at 10 µM | 130,000 tested, 0.68% active;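 active = inhibition above a set limit, placed 3 SD over the median of all compounds, cut at about 26% in these data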;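 also: 0% = nicotinamide-treated wells and 100% = cells grown without nicotinamide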
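Material: Modified budding yeast, DeaD strain | Medium: Restrictive glucose medium | Probe or stimulus: 1.5 mM nicotinamide | Dosing: Single dose 10 µM compound, 0.25% DMSO | Times: 48 h at 30 °C | Technique: OD615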
KCC2 mod: KCC2 cotransporter modulators, thallium flux, primary screen, cell-based, HEK293 KCC2, FluoZin-2 fluorescence, MLSMR. Solute carrier family 12 member 5 (Homo sapiens), Q9H2X9. KCC2 cells, thallium flux FluoZin-2 fluorescence. B-score of Tl+ flux slope (higher = more flux/activation; lower = inhibition) at 10 µM. 190,000 tested, 2.2% active. AID 1456, 2008;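 active = thallium flux slope and its plate-corrected score both differing from the plate sample mean at a set confidence after two filtering rounds, in either direction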;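 also: slope of fluorescence scaled to starting intensity during 10 to 20 s after thallium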
Target sequence (Q9H2X9 whole entry, looked up): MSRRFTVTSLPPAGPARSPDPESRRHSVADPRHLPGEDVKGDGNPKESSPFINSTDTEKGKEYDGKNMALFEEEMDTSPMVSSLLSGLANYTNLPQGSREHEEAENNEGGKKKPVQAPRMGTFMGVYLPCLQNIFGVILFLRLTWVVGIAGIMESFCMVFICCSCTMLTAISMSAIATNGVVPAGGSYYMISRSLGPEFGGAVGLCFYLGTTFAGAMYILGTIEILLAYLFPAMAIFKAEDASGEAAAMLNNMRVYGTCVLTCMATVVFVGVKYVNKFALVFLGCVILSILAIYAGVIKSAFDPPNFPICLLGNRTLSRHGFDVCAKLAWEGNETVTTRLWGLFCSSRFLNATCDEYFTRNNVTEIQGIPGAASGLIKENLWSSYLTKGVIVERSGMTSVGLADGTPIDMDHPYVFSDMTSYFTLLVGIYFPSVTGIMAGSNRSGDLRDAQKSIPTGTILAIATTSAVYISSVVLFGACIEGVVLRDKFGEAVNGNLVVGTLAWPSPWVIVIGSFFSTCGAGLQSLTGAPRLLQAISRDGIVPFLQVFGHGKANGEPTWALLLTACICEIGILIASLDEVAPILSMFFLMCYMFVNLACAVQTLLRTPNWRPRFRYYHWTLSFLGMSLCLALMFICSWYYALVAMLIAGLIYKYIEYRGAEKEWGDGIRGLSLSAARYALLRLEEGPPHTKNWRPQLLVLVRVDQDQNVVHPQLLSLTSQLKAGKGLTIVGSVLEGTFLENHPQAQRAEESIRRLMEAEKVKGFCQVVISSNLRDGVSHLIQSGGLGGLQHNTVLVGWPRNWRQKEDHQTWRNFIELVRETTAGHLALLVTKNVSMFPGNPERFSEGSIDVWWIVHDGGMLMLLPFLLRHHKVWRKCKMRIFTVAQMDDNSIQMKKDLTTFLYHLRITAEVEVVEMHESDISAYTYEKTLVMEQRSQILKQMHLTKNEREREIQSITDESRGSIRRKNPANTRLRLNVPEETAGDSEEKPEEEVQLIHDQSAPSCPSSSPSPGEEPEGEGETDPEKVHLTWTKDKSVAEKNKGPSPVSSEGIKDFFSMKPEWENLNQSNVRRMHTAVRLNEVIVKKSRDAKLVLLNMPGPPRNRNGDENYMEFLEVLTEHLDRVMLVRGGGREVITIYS
RAM network inh: inhibitors of the yeast RAM network, primary screen, dse1pr::URA3 reporter, 5-FOA selection; inhibition, % at 50 µM; S. cerevisiae dse1pr::URA3 reporter, 5-FOA growth OD615, 2 d; analog-sensitive cbk1-as2 kinase mutant strain; AID 868, 2007; 190,000 tested, 1.8% active;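 active = inhibition above a set limit, 3 SD over mean compound inhibition, cut at about 8.4% in these data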;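 also: 0% = DMSO-only wells with no growth and 100% = 10 µM 1-NA-PP1 full growth; inhibition rescues growth on 5-FOA so higher OD means more RAM inhibition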
Yeast growth inh: growth inhibitors of yeast BB579 in restrictive medium, primary screen, yeast lifespan-shortening project, S. cerevisiae. OD615, 48 h. inhibition, % at 10 µM. 140,000 tested, 0.51% active. AID 804, 2007;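 active = inhibition above a set limit, 3 SD over the mean compound inhibition, cut at about 44% in these data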
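Test system: DeaD yeast strain BB579 / Buffer or medium: restrictive glucose-based CSMM-D medium / Doses: single 10 µM dose / Schedule: 4 h cell preincubation, 48 h compound exposure, 30 °C humidified / Technique: culture absorbance at 615 nm / Controls: amphotericin B positive control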
WT yeast gro inh: growth inhibition of WT strain, primary screen, mitochondrial fusion inhibitor project, WT and mutant strains, chemical genetic; mitochondrial fusion phenotypic screen; inhibition, % at 10 µM; 190,000 tested, 2.1% active; AID 1362, 2008; in the data active = inhibition above about 58%; tested in S. cerevisiae
KCC2 secondary: KCC2 modulators in sodium-free buffer, confirmation, cell-based, HEK293 KCC2, thallium flux, secondary assay. FluoZin2 fluorescence; stronger effect = higher value. AID 1713, 2009. shares compounds with KCC2 mod. normalised thallium flux (F/F0 slope) at 10 µM. 3,700 tested, 15% active;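 active = thallium flux slope above the same plate's solvent-only control mean plus 3 SD; inconclusive = the two replicate wells disagree; inactive = no significant difference from solvent-only control wells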
KCC2 bumet counter: thallium flux persisting under bumetanide in KCC2 cells, confirmation, counter-screen for KCC2 modulator project, cell-based, HEK293 KCC2, FluoZin2, secondary assay 3. shares compounds with KCC2 mod. HEK293-KCC2 + bumetanide/ouabain; stronger effect = higher value. normalized thallium flux at 10 µM. 3,700 tested, 49% active. AID 1714, 2009;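 active = thallium entry rate above the same plate's blocked-transporter control wells by more than 3 SD; inconclusive = the two repeat wells disagree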;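 also: raw slope of fluorescence over initial fluorescence between 10 and 20 s after thallium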
KCC2 secondary2: KCC2 modulators without ouabain present, confirmation, cell-based, HEK293 KCC2, thallium flux, FluoZin2, secondary assay 2; shares compounds with KCC2 mod; thallium flux FluoZin2 fluorescence; actives lie on both sides; F/F0 rise rate, 10–20 s post-thallium; normalized thallium flux at 10 µM; 3,700 tested, 23% active; AID 1715, 2009;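 active = thallium flux slope more than 3 SD above or below the plate's solvent-only control mean, mostly below; inconclusive = the two repeat wells disagreed; inactive = no significant shift from solvent-only controls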;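 also: raw slope with 0.1% DMSO as baseline and bumetanide as block control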
HEK counter1: thallium flux modulation in parental HEK cells, confirmation, counter-screen for KCC2 modulator project, cell-based, counterscreen 1; 3,700 tested, 46% active; thallium flux rate (normalised fluorescence) at 10 µM; HEK293 parental cells, thallium flux FluoZin2, ouabain; baseline-ratio fluorescence slope, 10–20 s after thallium; shares compounds with KCC2 mod; AID 1716, 2009;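 active = thallium flux rate significantly above the same plate's solvent-only control wells, beyond their mean plus 3 SD; inconclusive = the two replicate wells gave conflicting results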
KCC2 ouabain: KCC2 inhibitors and activators, ouabain retest, confirmation, HEK-KCC2 cells | shares compounds with KCC2 mod | HEK293-KCC2, thallium flux FluoZin2 fluorescence; bidirectional: low = inhibitor, high = activator | raw Tl+ flux slope (below DMSO = inhibition, above = activation) at 10 µM | 3,700 tested, 48% active | AID 1717, 2009;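 active = thallium flux slope beyond 3 SD from same-plate DMSO control mean in most replicates, usually higher, sometimes lower; inconclusive = repeat tests gave conflicting results; inactive = no significant difference from controls in most replicates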;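 also: slope of initial-normalized fluorescence between seconds 10 and 20 after thallium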
HEK293 Tl flux2: native HEK Tl+ uptake effects, second counter-screen – HEK cells, counterscreen 2, counter-screen for KCC2 modulator project, confirmation; shares compounds with KCC2 mod; HEK293 parental, thallium flux FluoZin-2 fluorescence slope; 3,700 tested, 33% active; thallium flux slope at 10 µM; AID 1718, 2009;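 active = thallium flux slope above the same plate's solvent-control mean plus 3 SD in both duplicate wells; inconclusive = duplicate wells that disagreed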;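 also: run without ouabain in cells lacking the KCC2 cotransporter; slope of fluorescence scaled to its starting value between 10 and 20 s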
An asterisk follows results filed as active; ? = inconclusive; . = no result given. A selection: hits, their analogues and other compounds. The true share with any hit is near 5.5%.

SMILES	Yeast life ext	KCC2 mod	RAM network inh	Yeast growth inh	WT yeast gro inh	KCC2 secondary	KCC2 bumet counter	KCC2 secondary2	HEK counter1	KCC2 ouabain	HEK293 Tl flux2
O=C(Nc1nnc(-c2cccs2)o1)c1cc(-c2ccccc2)nc2ccccc12	16	68*	3	-16	71*	0.016*	0.078*	0.037	0.043*	0.061*	0.015*
COC(=O)c1ccc(NC(=O)COC(=O)c2cccc3c(=O)c(C)c(-c4ccccc4)oc23)cc1	0	-2.1	2	-22	-13	.	.	.	.	.	.
O=C1C2CC=CCC2C(=O)N1Cc1nnc(-c2ccccc2Br)o1 (stereo not drawn)	.	-0.037	.	.	.	.	.	.	.	.	.
COCCNc1nc2nonc2nc1N(C)Cc1cccc2cnccc12	.	-3.1*	-1	.	-13	0.0066	0.0049	0.028	0.0079	?	0.011
COc1ccc(C2CC(c3ccccc3)=NN2C(=O)COC(=O)/C=C/c2ccc(O)c(OC)c2)cc1 (stereo not drawn)	.	0.76	.	.	.	.	.	.	.	.	.
CCOC(=O)c1ccc(NC(=O)CCOc2ccc(OC)cc2)cc1	-12	.	2	-53	8	0.0058	0.0047	0.03	0.0072	0.018	0.011
CC(C)(C)NC(=O)C(=O)NNC(=O)c1cccc(Br)c1	.	33*	0	.	3	0.0096*	0.054*	0.047*	0.047*	0.05*	0.028*
Cc1ccccc1-n1c([C@@H]2C[C@H]2c2ccccc2)n[nH]c1=S	.	-0.011	.	.	.	.	.	.	.	.	.
O=C(Oc1ccc2ccc(=O)oc2c1)N1CCOCC1	-8	.	0	-34	8	.	.	.	.	.	.
O=c1c2cc(Br)ccc2nc(-c2ccc([N+](=O)[O-])cc2)n1O	.	72*	-1	.	26	0.05*	0.11*	0.058*	0.053*	0.069*	0.027*
CSc1ncc(C(=O)O)n1-c1ccc(F)cc1	-3	-3.3	2	14	-5	.	.	.	.	.	.
O=c1[nH]ncc(N/N=C/c2ccccc2)c1Cl	-6	.	2	-58	-5	0.0075	0.0056*	0.029	0.0079	0.017	0.0095
O=C(NNC(=S)Nc1ccc(Cl)c(Cl)c1)c1ccccn1	.	11*	2	.	6	0.013*	0.037*	0.031	0.019*	0.051*	0.012*
CC(C)COC(=S)Nc1ccccc1	-14	9.3*	-1	-55	5	0.0056	0.01*	0.031	0.01*	?	?
CCSC(=S)c1c(C)[nH]n(-c2ccccc2)c1=O	.	101*	.	.	.	0.046*	0.1*	0.04	0.061*	0.067*	0.028*
Cc1cc(Nc2ccccc2)nn1C(=O)c1ccc([N+](=O)[O-])cc1	.	-1.4	5	-40	-6	.	.	.	.	.	.
CCCCCn1nnc2c(=O)oc3ccccc3c21	.	.	1	.	2	0.014	0.0045	0.023*	0.0053*	0.01*	?
COc1ccccc1/C=C/C=N/NC(=O)CCn1nnc2ccccc21	8	0.32	2	-26	5	.	.	.	.	.	.
COc1ccc(C(=O)N/N=C/c2ccc(OC)c(CN3CCc4cc(OC)c(OC)cc4C3C)c2)cc1 (stereo not drawn)	.	0.51	2	.	-8	.	.	.	.	.	.
NS(=O)(=O)c1ccc(NC(=S)Nc2ccc(C(=O)N3CCCCC3)cc2)cc1	.	-0.062	5	.	9	.	.	.	.	.	.
CC(C)CC(N=Cc1c(O)c2ccccc2oc1=O)C(=O)O (stereo not drawn)	.	-1.7	1	.	-6	.	.	.	.	.	.
O=C(O)c1ccc(-c2ccccc2)[nH]c1=O	.	-0.14	.	.	.	.	.	.	.	.	.
COc1ccc(NCC(=O)N/N=C/c2cc([N+](=O)[O-])ccc2N2CCCC2)cc1	.	-0.35	3	.	-7	.	.	.	.	.	.
COc1c(O)cnn(-c2ccccc2)c1=O	.	0.74	.	.	.	.	.	.	.	.	.
Cc1ccc(-c2nc3ccccc3c(C(=O)NCc3cccs3)c2C)cc1	1	-0.04	-1	-20	-1	.	.	.	.	.	.
SMILES	Yeast life ext	KCC2 mod	RAM network inh	Yeast growth inh	WT yeast gro inh	KCC2 secondary	KCC2 bumet counter	KCC2 secondary2	HEK counter1	KCC2 ouabain	HEK293 Tl flux2
Oc1ccccc1/C=N/NC(=S)NC1CC2C=CC1C2 (stereo not drawn)	.	18*	.	.	.	?	0.052*	0.034	0.025*	0.031	0.014*
CC(C)(O)C#Cc1ccc(C(=O)N2CCN(c3ccc(Cl)cc3)CC2)cc1	.	0.095	0	.	27	.	.	.	.	.	.
C/C(=N\NC(=O)c1cc([N+](=O)[O-])cc([N+](=O)[O-])c1)c1ccco1	.	38*	1	.	-2	0.03*	0.075*	?	0.038*	0.055*	0.017*
S=C(N/N=C/c1ccccc1Cl)Nc1cccc(Cl)c1Cl	.	7*	.	.	.	0.007	0.045*	0.047*	0.031*	0.048*	0.026*
COc1ccc(S(=O)(=O)Nc2ccc(CC#N)cc2)cc1	-14	0.7	0	-7	0	.	.	.	.	.	.
NC(N)=N/N=C/c1ccccc1	-10	0.69	0	10	7	.	.	.	.	.	.
C/C(=N\NC(=O)c1c(Br)c(C)nn1C)c1cccc(NC(=O)C2CCC2)c1	-15	-5.2*	-1	-44	-15	0.0055	0.0047	0.027	0.0071	0.017	0.0096

Source: PubChem BioAssay
